Data on twelve molecules can be found in ChEMBL document CHEMBL3272127, “Synthesis and kinetic evaluation of S- and N-substituted cysteinylglycines as inhibitors of glyoxalase I” (J Med Chem, 1977).

SMILES strings stand for the structures. Calls of active or inactive are those of the source. The calls are words filed in the database; no cut-off is given here. Square brackets hold non-standard residues; d marks the D form. Peptide text beside a SMILES is read from it. * marks the point of attachment. Bn = c1ccc(C*)cc1; GABA = NCCCC(=O)O; βAla = NCCC(=O)O

Test [1] in a line: Noncompetitive inhibition of yeast glyoxalase 1 assessed as inhibition of product formation by double reciprocal plot method. Also on record: species or system Saccharomyces cerevisiae. The method in brief: (§1)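 Yeast glyoxalase I, diluted to 20 µg/ml in 30% glycerin with 0.1% BSA. Assays ran at 30 °C in 0.05 M phosphate buffer, pH 6.6. Methylglyoxal, reduced glutathione, inhibitor and buffer were preincubated 3 min to form the hemimercaptal, then enzyme was added. Product formation was followed at 240 nm.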

Test [2] in a line: Binding affinity to yeast glyoxalase 1 assessed as inhibition of product formation by double reciprocal plot method. Set-up: species or system Saccharomyces cerevisiae. The method, boiled down:
as §1

Test [3] relates to Saccharomyces cerevisiae. The test is described as follows: Competitive inhibition of yeast glyoxalase 1 assessed as inhibition of product formation by double reciprocal plot method. The method in brief:
as §1

In test [4] the test system is Saccharomyces cerevisiae. Kind of test: Activity of yeast glyoxalase 1. The method in brief: as §1
The species named for another test is Mus musculus. The test is described as follows: Activity of mouse liver glyoxalase.
Test [5] is described as follows: Ratio of Km for yeast glyoxalase 1 to Km for mouse liver glyoxalase.
Test [6] concerns Saccharomyces cerevisiae. The test is described as follows: Binding affinity to active site of yeast glyoxalase 1 using hemimercaptal as substrate at 0.005 to 0.015 mM in presence of free glutathione.
For test [7], the system named is Saccharomyces cerevisiae. The test is described as follows: Synergistic binding affinity to active site of yeast glyoxalase 1 using hemimercaptal as substrate at 0.1 to 0.3 mM in presence of free glutathione. The method in brief:
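Yonetani–Thorell analysis with yeast glyoxalase I at 30 °C, pH 6.6 phosphate, read at 240 nm. Reciprocal velocity was plotted against inhibitor concentration at fixed hemimercaptal substrate and fixed free glutathione levels of 0.1, 2.0 or 5.0 mM.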

What is called Ki is a dissociation constant, usually derived from enzyme kinetics or from competition with a known ligand. Regarding `NCCC(=O)N[C@@H](CSCc1ccc(Br)cc1)C(=O)NCC(=O)O`, in test [1] (read-out: Ki), the Ki came out at 1500 µM.

Regarding `NCCCC(=O)N[C@@H](CSCc1ccccc1)C(=O)NCC(=O)O` (H-[GABA]-Cys(Bn)-Gly-OH), in test [1] (read-out: Ki), the Ki was determined as 4100 µM.

`O=C(O)CCC(=O)N[C@@H](CSCc1ccc(Br)cc1)C(=O)NCC(=O)O`: the Ki in test [1] (read-out: Ki) came to 400 µM.

For the molecule `N[C@@H](CSCc1ccccc1)C(=O)NCC(=O)O`, in test [1], the Ki entry is on record as “Not Active”.

Regarding `NCCC(=O)N[C@@H](CSCc1ccccc1)C(=O)NCC(=O)O` (H-[βAla]-Cys(Bn)-Gly-OH), the Ki in test [1] (read-out: Ki) came to 5300 µM.

`O=C(O)CCC(=O)N[C@@H](CSCc1ccccc1)C(=O)NCC(=O)O`: the Ki in test [1] (read-out: Ki) is 4500 µM.

For the molecule `O=C(O)CCCC(=O)N[C@@H](CSCc1ccccc1)C(=O)NCC(=O)O`, in test [1] (read-out: Ki), the Ki was found to be 3000 µM.

As for `N[C@@H](CSCc1ccc(Br)cc1)C(=O)NCC(=O)O`, the Ki in test [1] (read-out: Ki) was 580 µM.

One may read the Kd as a measure of binding affinity in units of concentration. By Km is commonly meant the concentration of substrate that gives half-maximal velocity. Take `CC(=O)C(O)SC[C@H](NC(=O)CC[C@H](N)C(=O)O)C(=O)NCC(=O)O` (stereo partly drawn): in test [2], the Kd is 3100 µM. Further, in the test with Saccharomyces cerevisiae [3], the inhibition result was “Active”. In addition, the Km was determined as 500 µM in the test with Saccharomyces cerevisiae [4] and 57 µM in the test listed under Mus musculus. For the same molecule, in test [5], the Ratio was 10.

In the case of `N[C@@H](CCC(=O)N[C@@H](CSCc1ccc(Br)cc1)C(=O)NCC(=O)O)C(=O)O`, the inhibition entry in the test with Saccharomyces cerevisiae [3] was “Active”. For the same molecule, the result in the test with Saccharomyces cerevisiae [6] was Active.

On to `NCCCC(=O)N[C@@H](CSCc1ccc(Br)cc1)C(=O)NCC(=O)O`, for which, in test [1] (read-out: Ki), the Ki stood at 1200 µM.

`O=C(O)CCCC(=O)N[C@@H](CSCc1ccc(Br)cc1)C(=O)NCC(=O)O`: the Ki in test [1] (read-out: Ki) stood at 320 µM. Moreover, in the test on Saccharomyces cerevisiae [7], the result was Active.
